Test results as given in ChEMBL document CHEMBL1649468, “AAC(6')-Iaf, a novel aminoglycoside 6'-N-acetyltransferase from multidrug-resistant Pseudomonas aeruginosa clinical isolates” (2009).
Values after ≈ are worked out from the molar mass of the structure shown.

Assays:
Escherichia coli [1] = experiment: Antimicrobial activity against Escherichia coli JM109 transformant harboring pSTV28 plasmid expressing aac(6')-Iaf wild type gene by microdilution method; format: functional
Summary of the method: (§1)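 Broth microdilution MICs followed CLSI protocols. The test strains were E. coli JM109 carrying the vector pSTV28 alone or pSTV28 bearing aac(6′)-Iaf (wild type or TTG→ATG start codon). Each strain was tested in Mueller-Hinton broth containing chloramphenicol (30 μg/ml) plus serial dilutions of individual aminoglycosides. MICs are reported in μg/ml.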

Escherichia coli [2] = experiment: Antimicrobial activity against Escherichia coli JM109 transformant harboring pSTV28 plasmid expressing aac(6')-Iaf (TTG-ATG) mutant gene by microdilution method; format: functional; summary of the method: as §1
Pseudomonas aeruginosa [3] = experiment: Antimicrobial activity against multidrug resistant Pseudomonas aeruginosa isolate IMCJ2S1 by microdilution method; format: functional
Pseudomonas aeruginosa [4] = experiment: Antimicrobial activity against Pseudomonas aeruginosa isolate IMCJ799 by microdilution method; format: functional
Summary of the method: (§2)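 Broth microdilution MIC following CLSI-recommended protocols, tested on multidrug-resistant clinical P. aeruginosa isolates against a panel of individual aminoglycosides. MIC reported in μg/ml.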

Pseudomonas aeruginosa [5] = experiment: Antimicrobial activity against rifampin-resistant Pseudomonas aeruginosa ATCC 27853 by microdilution method; format: functional
Pseudomonas aeruginosa [6] = experiment: Antimicrobial activity against Pseudomonas aeruginosa isolate IMCJ798 by microdilution method; format: functional; summary of the method: as §2
Pseudomonas aeruginosa [7] = experiment: Antimicrobial activity against multidrug resistant Pseudomonas aeruginosa by microdilution method; format: functional
Escherichia coli [8] = experiment: Antimicrobial activity against Escherichia coli JM109 transformant harboring pSTV28 plasmid by microdilution method
Pseudomonas aeruginosa [9] = experiment: Antimicrobial activity against Pseudomonas aeruginosa isolate IMCJ798 by microdilution method in presence of beta-lactamase inhibitor Tazobactam; format: functional
Pseudomonas aeruginosa [10] = experiment: Antimicrobial activity against rifampin-resistant Pseudomonas aeruginosa ATCC 27853 by microdilution method in presence of beta-lactamase inhibitor Tazobactam; format: functional
Pseudomonas aeruginosa [11] = experiment: Antimicrobial activity against multidrug resistant Pseudomonas aeruginosa isolate IMCJ2S1 by microdilution method in presence of beta-lactamase inhibitor Tazobactam; format: functional
Pseudomonas aeruginosa [12] = experiment: Antimicrobial activity against Pseudomonas aeruginosa isolate IMCJ799 by microdilution method in presence of beta-lactamase inhibitor Tazobactam; format: functional

| Compound | MIC (Escherichia coli [1]) [µg/mL] | MIC (Escherichia coli [2]) [µg/mL] | MIC (Pseudomonas aeruginosa [3]) [µg/mL] | MIC (Pseudomonas aeruginosa [4]) [µg/mL] | MIC (Pseudomonas aeruginosa [5]) [µg/mL] | MIC (Pseudomonas aeruginosa [6]) [µg/mL] | MIC (Pseudomonas aeruginosa [7]) [µg/mL] | MIC (Escherichia coli [8]) [µg/mL] | MIC (Pseudomonas aeruginosa [9]) [µg/mL] | MIC (Pseudomonas aeruginosa [10]) [µg/mL] | MIC (Pseudomonas aeruginosa [11]) [µg/mL] | MIC (Pseudomonas aeruginosa [12]) [µg/mL] |
| --- | --- | --- | --- | --- | --- | --- | --- | --- | --- | --- | --- | --- |
| NCC[C@H](O)C(=O)N[C@@H]1C[C@H](N)[C@@H](O[C@H]2O[C@H](CN)[C@@H](O)[C@H](O)[C@H]2O)[C@H](O)[C@H]1O[C@H]1O[C@H](CO)[C@@H](O)[C@H](N)[C@H]1O [AMIKACIN] | 16 (≈ 27.3 µM) | 32 (≈ 54.6 µM) | 128 (≈ 219 µM) | 128 (≈ 219 µM) | 2 (≈ 3.42 µM) | 128 (≈ 219 µM) | ≥ 32 | 1 (≈ 1.71 µM) |  |  |  |  |
| NCC[C@H](O)C(=O)N[C@@H]1C[C@H](N)[C@@H](O[C@H]2O[C@H](CN)CC[C@H]2N)[C@H](O)[C@H]1O[C@H]1O[C@H](CO)[C@@H](O)[C@H](N)[C@H]1O [ARBEKACIN] | 4 (≈ 7.24 µM) | 4 (≈ 7.24 µM) | 2 (≈ 3.62 µM) | 16 (≈ 29 µM) | < 0.5 | 8 (≈ 14.5 µM) |  | 2 (≈ 3.62 µM) |  |  |  |  |
| C[C@H]1[C@H](NC(=O)/C(=N\OC(C)(C)C(=O)O)c2csc(N)n2)C(=O)N1S(=O)(=O)O [AZTREONAM] |  |  | 128 (≈ 294 µM) | 64 (≈ 147 µM) | 2 (≈ 4.59 µM) | 64 (≈ 147 µM) |  |  |  |  |  |  |
| CC(C)(O/N=C(\C(=O)N[C@@H]1C(=O)N2C(C(=O)[O-])=C(C[n+]3ccccc3)CS[C@H]12)c1csc(N)n1)C(=O)O [CEFTAZIDIME] |  |  | 512 (≈ 937 µM) | 512 (≈ 937 µM) | < 1 | 512 (≈ 937 µM) |  |  |  |  |  |  |
| NC[C@@H]1CC[C@@H](N)[C@@H](O[C@H]2[C@H](O)[C@@H](O[C@H]3O[C@H](CO)[C@@H](O)[C@H](N)[C@H]3O)[C@H](N)C[C@@H]2N)O1 [DIBEKACIN] | 16 (≈ 35.4 µM) | 32 (≈ 70.9 µM) |  | > 128 |  | > 128 |  | 1 (≈ 2.21 µM) |  |  |  |  |
| NC[C@@H]1O[C@H](O[C@H]2[C@@H](O)[C@H](O[C@@H]3[C@@H](O)[C@H](N)C[C@H](N)[C@H]3O[C@H]3O[C@H](CN)[C@@H](O)[C@H](O)[C@H]3N)O[C@@H]2CO)[C@H](N)[C@@H](O)[C@@H]1O [FRAMYCETIN] | 4 (≈ 6.51 µM) | 4 (≈ 6.51 µM) |  | 8 (≈ 13 µM) |  | 8 (≈ 13 µM) |  | 2 (≈ 3.25 µM) |  |  |  |  |
| C[C@@H](O)[C@H]1C(=O)N2C(C(=O)O)=C(SCCNC=N)C[C@H]12 [IMIPENEM ANHYDROUS] |  |  | 128 (≈ 428 µM) | 128 (≈ 428 µM) | 4 (≈ 13.4 µM) | 128 (≈ 428 µM) |  |  |  |  |  |  |
| CN[C@@H]1[C@@H](O)C(O[C@@H]2[C@@H](O)[C@H](OC3O[C@H](CN)[C@@H](O)[C@H](O)[C@H]3O)[C@@H](N)C[C@H]2NC(=O)[C@@H](O)CN)OC[C@]1(C)O (some centres undefined) [ISOPAMICIN] | 4 (≈ 7.02 µM) | 16 (≈ 28.1 µM) |  | > 128 |  | > 128 |  | 1 (≈ 1.76 µM) |  |  |  |  |
| NC[C@H]1O[C@H](O[C@H]2[C@H](O)[C@@H](O[C@H]3O[C@H](CO)[C@@H](O)[C@H](N)[C@H]3O)[C@H](N)C[C@@H]2N)[C@H](O)[C@@H](O)[C@@H]1O [KANAMYCIN] | 64 (≈ 132 µM) | 128 (≈ 264 µM) |  | > 128 |  | > 128 |  | 2 (≈ 4.13 µM) |  |  |  |  |
| C[C@@H](O)[C@H]1C(=O)N2C(C(=O)O)=C(S[C@@H]3CN[C@H](C(=O)N(C)C)C3)[C@H](C)[C@H]12 [MEROPENEM] |  |  | 512 (≈ 1340 µM) | > 512 | 1 (≈ 2.61 µM) | > 512 | ≥ 16 |  |  |  |  |  |
| CCN[C@@H]1C[C@H](N)[C@@H](O[C@H]2OC(CN)=CC[C@H]2N)[C@H](O)[C@H]1O[C@H]1OC[C@](C)(O)[C@H](NC)[C@H]1O [NETILMICIN] | 8 (≈ 16.8 µM) | 8 (≈ 16.8 µM) |  | > 128 |  | > 128 |  | 0.5 (≈ 1.05 µM) |  |  |  |  |
| CC1COc2c(N3CCN(C)CC3)c(F)cc3c(=O)c(C(=O)O)cn1c23 (centres undefined) [OFLOXACIN] |  |  |  | > 128 | < 0.5 | > 128 | ≥ 4 |  |  |  |  |  |
| CCN1CCN(C(=O)N[C@@H](C(=O)N[C@@H]2C(=O)N3[C@@H]2SC(C)(C)[C@@H]3C(=O)O)c2ccccc2)C(=O)C1=O [PIPERACILLIN] |  |  | 256 (≈ 495 µM) | 256 (≈ 495 µM) | < 4 | 256 (≈ 495 µM) |  |  |  |  |  |  |
| CN[C@@H]1[C@@H](O)[C@@H](O[C@@H]2[C@@H](O)[C@H](O[C@H]3OC(CN)=CC[C@H]3N)[C@@H](N)C[C@H]2N)OC[C@]1(C)O [SISOMICIN] | 1 (≈ 2.23 µM) | 2 (≈ 4.47 µM) |  | 32 (≈ 71.5 µM) |  | 32 (≈ 71.5 µM) |  | 0.5 (≈ 1.12 µM) |  |  |  |  |
| C[C@]1(Cn2ccnn2)[C@H](C(=O)O)N2C(=O)C[C@H]2S1(=O)=O [TAZOBACTAM] |  |  |  |  |  |  |  |  | 256 | 4 | 256 | 256 |
| NC[C@H]1O[C@H](O[C@H]2[C@H](O)[C@@H](O[C@H]3O[C@H](CO)[C@@H](O)[C@H](N)[C@H]3O)[C@H](N)C[C@@H]2N)[C@H](N)C[C@@H]1O [TOBRAMYCIN] | 4 (≈ 8.56 µM) | 4 (≈ 8.56 µM) |  | 32 (≈ 68.4 µM) |  | 32 (≈ 68.4 µM) |  | 0.125 (≈ 0.267 µM) |  |  |  |  |
| GENTAMICIN | 1 | 1 | 16 | 2 | < 1 | 4 |  |  |  |  |  |  |
| POLYMYXIN B |  |  | 2 | 4 | 2 | 4 |  |  |  |  |  |  |
